miR-122 sensor: inhibitors of miR-122 in Huh7 cells; AID 602342; Huh7 miR-122 Renilla luciferase sensor, 48 h; neutral wells = 0, positive control = 100; activation (reporter increase), % at 12.5 µM; 340,000 compounds, 0.3% hits;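 active = mean replicate activation score at least 90 and every replicate individually at or above 90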;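 note: higher luciferase means less miR-122 activity so hits act as miR-122 inhibitors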
rRNA inh HTS: selective bacterial rRNA inhibition in E. coli | GFP signal change (wild-type ribosome), % (concentration not given with the values) | 350,000 compounds, 1.6% hits | AID 720706 | E. coli WT GFP vs humanized-ribosome RFP mutants, fluorescence, 24 h; active compounds read low; DMSO median 0, no signal -100;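 active = significant combined selectivity score with lowered wild-type GFP, culture density cut under 30%, mutant RFP and density less affected; inactive = any of these conditions unmet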
Env fusion inh: HIV envelope-mediated fusion inhibition; 360,000 compounds, 1.1% hits; HeLa-JRFL Env/CEM21 cell fusion, luciferase; inhibition, % at 12.3 µM;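 active = mean replicate inhibition score of at least 50 and every replicate individually at or above 50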
Vif imaging: HIV Vif inhibition. HEK293T cells, Vif self-association by quenched fluorescence, imaging, 24 h. inhibition, % at 7.49 µM. 340,000 compounds, 0.35% hits; in the data active = inhibition above about 50%, passing the limit was not always enough
S100A4 MyoIIA: inhibitors of human S100A4 binding to myosin IIA peptide. 360,000 compounds, 0.14% hits. S100A4/TAMRA-MyoIIA peptide fluorescence polarization. AID 652163. inhibition, % at 10.7 µM;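 active = mean inhibition of at least 70% across replicates, with every replicate also reaching that level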
Target sequence (P26447 whole entry, looked up): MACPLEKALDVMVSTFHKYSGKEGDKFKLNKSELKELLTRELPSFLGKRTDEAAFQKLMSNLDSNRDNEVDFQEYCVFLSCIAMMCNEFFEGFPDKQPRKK
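Test system: S100A4 monomer protein. Medium: HEPES buffer with Ca2+, pH 7.2. Reagent: fluorescent myosin IIA peptide, 5 nM. Compound dosing: single-point compound testing. Timing: 5 min between mix addition and reading. Benchmarks: DMSO neutral and TFP positive wells.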
FN deposit inh: fibronectin deposition inhibition | AH1F fibroblasts, Alexa488-fibronectin deposition fluorescence, overnight | inhibition, % at 12.6 µM | 350,000 compounds, 0.086% hits | AID 743247;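 active = mean inhibition across replicates of 30% or more, regardless of how many single replicates reach that level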
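Assay system: AH1F fibroblasts / Quantity: 10000 cells per well / Medium: DMEM plus 2% serum, read in PBS / Reagent: labelled fibronectin 24 nM / Dosing: single dose, pinned / Times: 1 h cell attachment, overnight exposure to compound and label / Signal: fluorescence, ex 485 nm, em 525 nm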
A number is an active result; - = inactive; ? = inconclusive; . = no result given; [ ] = another dose, or the depositor's remark. A selection: hits, their analogues and other compounds. The true share with any hit is near 2.6%.

SMILES	miR-122 sensor	rRNA inh HTS	Env fusion inh	Vif imaging	S100A4 MyoIIA	FN deposit inh
COc1cccc(NC(=O)NCCc2ccc(Cl)cc2)c1	-	-24	-	-	-	-
Cc1ccc(S(=O)(=O)N(C)C[C@@H]2OCCCC[C@@H](C)Oc3ccc(NC(=O)Nc4ccc5c(c4)OCO5)cc3C(=O)N([C@H](C)CO)C[C@@H]2C)cc1	-	-	-	.	-	-
Cc1cc(C)c(S(=O)(=O)Nn2cnnc2)c(C)c1	-	-	-	-	-	33
CN(Cc1ccccn1)Cc1nc(Cc2ccccc2Cl)no1	.	-	-	-	-	-
OC[C@H]1[C@@H](c2ccc(C#CC3(O)CCCC3)cc2)[C@@H]2CN(Cc3cccnc3)CCCCN12	-	-	.	.	-	.
CCCNC(=O)N1C[C@H](O)COC[C@@H]2O[C@H](CC(=O)NCCCN3CCOCC3)CC[C@H]21	-	-	-	.	-	-
O=S(=O)(c1ccccc1)N1CCN=C1SCc1cccc(Cl)c1	.	-23	-	-	-	-
O=C(C[C@H]1CC[C@H]2NC[C@H](O)COC[C@@H]2O1)NCCN1CCCCC1	-	-	-	.	115	-
O=C(c1ccccc1)c1coc2ccc(O)c(Cl)c12	-	-45.5	.	-	-	.
Cc1cc(NC2CCCCC2)nc(NCc2ccccc2)n1	.	-	53.7	-	-	-
O=C(C[C@H]1CC[C@@H](NC(=O)Nc2ccccc2F)[C@@H](CO)O1)NCc1ccc(Cl)cc1	.	-	59[16.7 µM]	.	-	-
Cc1noc(C)c1NC(=O)N(C)C[C@@H]1Oc2cc(C#CCC3CCCC3)ccc2S(=O)(=O)N([C@@H](C)CO)C[C@H]1C	-	-	.	.	-	-
CC(C)c1ccc(/C=C2\SC(=S)N(CCC(=O)N3CCCCC3CCO)C2=O)cc1 (stereo unspecified)	-	-	56	-	-	-
C[C@@H]1CCCCO[C@@H](CN(C)Cc2ccc(C(F)(F)F)cc2)[C@H](C)CN([C@H](C)CO)C(=O)c2cc(NC(=O)Nc3ccc(C(F)(F)F)cc3)ccc2O1	-	-	70.2[16.7 µM]	.	.	-
O=C(CN1CCOCC1)Nc1ccc(Cl)cc1	-	-	-	-	-	-
COc1cccc(NS(=O)(=O)c2cc(C)sc2C)c1	121	.	.	-	.	.
CCOC(=O)c1ccc(NC(=O)c2nc(S(=O)(=O)Cc3ccccc3)ncc2Cl)cc1	-	-	?	-	-	47
CCOc1ccc(OCc2cccc(C(=O)N3CCCCCC3)c2)cc1	.	-	-	-	-	-
CCC(=O)Nc1nc2ccccc2n1Cc1ccccc1Cl	-	-	-	-	-	-
Cc1ccccc1-c1nc(S(=O)(=O)c2ccccc2)c(NCCN2CCOCC2)o1	-	-	59	-	-	-
O=C(NC1CCCCC1)N[C@H]1C=C[C@H](CC(=O)N2CCOCC2)O[C@@H]1CO	.	-	.	.	-	.
CC1CCc2nc3ccccc3c(C(=O)OCC(=O)N(C)C3CCS(=O)(=O)C3)c2C1 (stereo unspecified)	.	-	-	-	-	-
CCCNC(=O)N1C[C@H](C)[C@H](OC)CN(C)C(=O)c2cc(NC(=O)C3CCC3)ccc2OC[C@@H]1C	-	-	.	.	.	-
CC(C)Cc1ccc(C(C)C(N)=Nc2ccc(O)cc2)cc1 (stereo unspecified)	-	-44	-	-	-	-
CCCn1c(SCC(=O)Nc2ccc(NC(=O)CC)cc2)nc2c1c(=O)n(C)c(=O)n2C	-	-	-	-	-	-
SMILES	miR-122 sensor	rRNA inh HTS	Env fusion inh	Vif imaging	S100A4 MyoIIA	FN deposit inh
CC(C)CCC(CC(C)O)C(=O)NNC(=S)Nc1ccccc1 (stereo unspecified)	152	-	-	-	-	-
O=C(CSc1ncnc2[nH]ncc12)Nc1cccc(Oc2ccccc2)c1	-	-43.1	-	-	-	.
O=C(CSCc1nc2ccccc2[nH]1)Nc1ccc2ccccc2c1	-	.	71	-	.	-
O=C(NCc1ccccc1)c1cccc(COc2ccc3c(c2)CCC3)c1	.	.	-	-	.	-
O=C(CN1C(=O)NC2(CCCc3ccccc32)C1=O)c1ccccc1F (stereo unspecified)	-	-34.8	-	-	-	.
Cn1nc(-c2ccccc2)c(CN2CCN(c3ncccn3)CC2)c1Cl	.	-34	-	-	-	.
O=C(CNCC1CCCCC1)Nc1ccccc1N1CCCCC1	-	.	75	-	.	-
Cc1cc(C)c(S(=O)(=O)NCc2ccncc2)c(C)c1	118	.	?	-	.	-
CCc1ccc(C(=O)COC(=O)CNC(=O)c2ccc(Br)o2)cc1	-	-22	-	-	-	-
CO[C@@H]1CN(C)C(=O)c2cc(NC(=O)C3CCOCC3)ccc2OC[C@@H](C)N(Cc2nccs2)C[C@H]1C	.	-	.	.	-	-
CCc1ccccc1Nc1nc(N)nc(COC(=O)c2cccn2C)n1	-	.	-	-	.	-
CCOc1ccc(OCc2cccc(C(=O)O)c2)cc1	-	-24	.	-	-	.
COc1ccc(N(C(=O)c2ccco2)S(=O)(=O)c2cc(Cl)c(Cl)cc2Cl)cc1	134	.	-	-	.	.
Cc1ccc(C(=O)OCc2ccc3c(c2)OCO3)cc1S(=O)(=O)N1CCCCC1	-	.	55	-	.	.
C[C@@H]1CN([C@@H](C)CO)C(=O)c2cc(NS(C)(=O)=O)ccc2O[C@@H]1CN(C)C(=O)Nc1ccc(C(F)(F)F)cc1	-	-	-	.	-	.
CC(C)NC(=O)N(C)C[C@@H]1Oc2ncc(C#CC3CCCC3)cc2C(=O)N([C@H](C)CO)C[C@H]1C	-	-	-	.	-	-
CCOC(=O)c1c(NC(=O)CN2CCN(C(=O)C3CCCO3)CC2)sc(C)c1C (stereo unspecified)	-	-	-	-	-	-
CCOC(=O)c1c(C)c(C(=O)N2CCN(c3cccc(Cl)c3)CC2)c(C)n1C	-	.	57	-	.	-
O=C(Nc1ccc(F)cc1)N[C@@H]1CC[C@@H](CCNC(=O)c2ccccc2F)O[C@H]1CO	.	-	.	.	-	.
